Test results reported in PubChem BioAssay AID588705 (Broad Institute, 2011).
The source made the active and inactive calls. No rule for the calls is given here.

Tested on: not listed separately
Assay: viability of MDA231 breast tumor cells – cell-based, CellTiter-Glo luminescence, dry powder, dose response (AID 588705)
Settings: MDA-MB-231 viability, CellTiter-Glo luminescence, 72 h
Method in brief: (§1)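 Measured by: CellTiter-Glo luminescence / System: MDA231 (MDA-MB-231) human breast cancer cell line / Amount: 1000 cells/well / Incubation: compound added 24 h post-seeding, then 72 h exposure / Controls: DMSO-only wells as negative (normalization) control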

SMILES | outcome
O=C(N/N=C/c1ccc[nH]1)c1cc2ccccc2o1 | inactive

Tested on: MDA-MB-231 viability, CellTiter-Glo luminescence, 72 h
Assay: as above
Settings: not given
Method in brief: as §1

SMILES | AC50 [µM]
O=C(COc1c(Cl)cc(Cl)cc1Cl)N/N=C/c1ccc[nH]1 | 2.81
CC(C)(C)c1ccc2c(c1)OC(C(=O)N/N=C/c1ccc[nH]1)CO2 (configuration not stated) | 14.7
O=C(COc1ccc(Cl)cc1Cl)N/N=C/c1cnc[nH]1 | 31.6
O=C(COc1cc(Cl)ccc1Cl)N/N=C/c1ccc[nH]1 | 7.24
Cc1cc(Cl)ccc1OCC(=O)N/N=C/c1ccc[nH]1 | 16.7
O=C(COc1ccc(Cl)cc1Cl)N/N=C/c1ccc[nH]1 | 47.6
